The results in this text go back to ChEMBL document CHEMBL3085725, “Design, synthesis and molecular modelling studies of novel 3-acetamido-4-methyl benzoic acid derivatives as inhibitors of protein tyrosine phosphatase 1B” (Eur J Med Chem, 2013).

Broadly, the inhibition is the share of the control response that was lost under treatment. Usually IC50 stands for the concentration that inhibits the measured activity by half.

In data set [1] the target is T1, Tyrosine-protein phosphatase non-receptor type 1 (Homo sapiens) (UniProt P18031).
T1 sequence (whole entry): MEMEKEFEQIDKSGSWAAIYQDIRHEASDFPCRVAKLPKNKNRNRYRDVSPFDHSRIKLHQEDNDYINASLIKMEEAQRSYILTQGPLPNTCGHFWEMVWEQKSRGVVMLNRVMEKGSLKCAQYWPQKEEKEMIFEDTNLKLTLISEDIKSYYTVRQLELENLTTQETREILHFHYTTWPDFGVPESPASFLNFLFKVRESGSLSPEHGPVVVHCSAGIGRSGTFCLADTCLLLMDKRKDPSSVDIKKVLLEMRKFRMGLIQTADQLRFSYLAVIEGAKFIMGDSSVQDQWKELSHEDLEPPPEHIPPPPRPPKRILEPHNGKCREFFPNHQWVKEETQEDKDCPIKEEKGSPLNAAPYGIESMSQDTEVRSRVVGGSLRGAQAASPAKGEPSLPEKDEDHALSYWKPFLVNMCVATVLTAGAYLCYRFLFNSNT
In words: Inhibition of recombinant human PTP1B at 10 uM by malachite green assay relative to control. The method in brief: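 Human recombinant PTP1B incubated with test compound at 10 µM; DMSO as control. Colorimetric, non-radioactive assay detecting free phosphate released, read with Biomol red phosphate reagent (malachite green basis). Percent inhibition is calculated against control activity without inhibitor, taken as 100%, from three independent sets of experiments.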

The target of data set [2] is T2, Tyrosine-protein phosphatase non-receptor type 1 (Homo sapiens, UniProt P18031).
T2 sequence (P18031 whole entry): T1 sequence (whole entry)
In words: Inhibition of recombinant human PTP1B by malachite green assay. A digest of the protocol: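 Human recombinant PTP1B; compounds giving around 50% inhibition at 10 µM are retested at six concentrations. Free phosphate released is detected colorimetrically with Biomol red (malachite green).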

The species entered for data set [3] is Danio rerio. In words: Toxicity in zebra fish embryo assessed as death at 10 uM after 24 to 72 hrs by visible light microscopy. Type of data set: organism-based. To be noted: zebrafish, in vivo. The method in brief:
(§1)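 Wild-type Indian zebrafish strain kept at 28 °C, 14:10 h light/dark. Embryos from natural mating raised 24 h in E3 medium, dechorionated at 24 hpf with 500 µg/ml Pronase K for 10 min. Six embryos per well exposed to compound at 10 µM final in 0.1% DMSO for 24, 48 and 72 h. Controls received 0.1% DMSO. Embryos scored under visible light microscopy at intervals.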

Data set [4] is filed under the species Danio rerio. In words: Toxicity in zebra fish embryo assessed as deformation at 10 uM after 24 to 72 hrs by visible light microscopy. Format: organism-based. To be noted: zebrafish, in vivo. The method in brief:
as §1

Data set [5] deals with Danio rerio. In words: Toxicity in zebra fish embryo assessed as oedema at 10 uM after 24 to 72 hrs by visible light microscopy. Format: organism-based. To be noted: zebrafish, in vivo. A digest of the protocol:
as §1

The species entered for data set [6] is Danio rerio. In words: Toxicity in zebra fish embryo assessed as developmental delay at 10 uM after 24 to 72 hrs by visible light microscopy. To be noted: zebrafish, in vivo. Type of data set: organism-based. A digest of the protocol: as §1

Regarding `Cc1ccc(C(=O)O)cc1NC(=O)CSc1nc2cc([N+](=O)[O-])ccc2[nH]1`, in data set [1], the inhibition worked out at 26.9%.
Still for that read-out and setting: for `Cc1ccc(C(=O)O)cc1NC(=O)CSc1nnc(-c2ccccc2Cl)o1` the value was 27.5%; for `Cc1ccc(C(=O)O)cc1NC(=O)CSc1nnc(-c2ccc(Cl)cc2Cl)o1`, 43.3%; for `Cc1ccc(C(=O)O)cc1NC(=O)CSc1nc2ccccc2o1`, 32.8%.
On the same count and under the same terms, then `Cc1ccc(C(=O)O)cc1NC(=O)CSc1nnc(-c2cccc(Cl)c2Cl)o1`, with 29.9%; and `Cc1ccc(C(=O)O)cc1NC(=O)CSc1nnc(-c2ccccc2O)o1`, with 38.8%.
In the case of `Cc1ccc(C(=O)O)cc1NC(=O)CSc1nc2ccccc2[nH]1`, in data set [2], the IC50 is 15.2 µM. For the same compound, in data set [1], the inhibition worked out at 47.8%.
The corresponding values for `Cc1ccc(C(=O)O)cc1NC(=O)CSc1nc2ccccc2s1` are 8.5 µM and 57.5%.
The corresponding values for `Cc1ccc(C(=O)O)cc1NC(=O)CSc1nnc(-c2ccc(O)cc2)o1` are 10.3 µM and 47%.
Consider `COc1ccc2[nH]c(SCC(=O)Nc3cc(C(=O)O)ccc3C)nc2c1`, for which the Activity result in the data set listed under Danio rerio [3], in the data set listed under Danio rerio [4], in the data set with Danio rerio [5] and in the data set filed under Danio rerio [6] was “Non-toxic” throughout. Also, the IC50 in data set [2] is 8.2 µM. Also, in data set [1], the inhibition is 57.5%.
With `Cc1ccc(-c2nnc(SCC(=O)Nc3cc(C(=O)O)ccc3C)o2)cc1`, the IC50 in data set [2] worked out at 8.9 µM. Further, the inhibition in data set [1] stood at 51.5%.
For `COc1cc(-c2nnc(SCC(=O)Nc3cc(C(=O)O)ccc3C)o2)cc(OC)c1OC` the same measures were 9.7 µM and 50.7%.
